Test results reported in PMC10009879 (RSC Advances, 2023).
Converted amounts (≈) assume the structure as drawn.

How the values were obtained:
α-glucosidase [1] = settings: cited from earlier work
α-glucosidase [2] = experiment: α-Glucosidase inhibition type and inhibition constants by Lineweaver–Burk plots; format: biochemical, Saccharomyces cerevisiae
How it was run: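 Yeast (Saccharomyces cerevisiae) α-glucosidase with 4-nitrophenyl […]-D-glucopyranoside (pNPG) as substrate. The test compound was run at 0, 1.98, 3.97 and 7.93 μM, each in three replicates. Inhibition type was assigned from Lineweaver–Burk plots using a modified published method. Ki (free enzyme) and K′i (enzyme–substrate complex) were derived from the same data.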

α-glucosidase [3] = experiment: Screening of α-glucosidase inhibitory activity; format: biochemical, Saccharomyces cerevisiae; settings: times better than acarbose
α-glucosidase [4] = settings: previous study; ref Zhang et al., 23; cited from earlier work
yeast α-glucosidase = settings: in vitro; cited from earlier work
[5] = tested on: STZ-induced diabetic rats; settings: cited from earlier work
[6] = tested on: mice fed a high fat and high sucrose diet; settings: cited from earlier work

## O=c1c(O)c(-c2ccc(O)cc2)oc2cc(O)cc(O)c12 [Compound 3, kaempferol]
α-glucosidase [1]
  α-glucosidase inhibition: ~95.1%

## O=c1c(O)c(-c2ccc(O)c(O)c2)oc2c(Br)c(O)cc(O)c12 [Compound 5a, 8-Bromoquercetin]
α-glucosidase [2]; Lineweaver–Burk plots, 0, 1.98, 3.97, 7.93 μM
  type of α-glucosidase inhibition: mixed mode inhibitor
α-glucosidase [2]; read-out: inhibition constant binding with the free enzyme (Ki), secondary plot
  Ki: 5.58 ± 0.35 µM
α-glucosidase [2]; secondary plot
  inhibition constant binding with the enzyme–substrate complex (K′i): 10.33 ± 0.85 µM
α-glucosidase [3]
  α-glucosidase inhibition relative to the standard drug acarbose: thirty-seven times better

## C[C@@H]1O[C@@H](Oc2c(-c3ccc(O)c(O)c3)oc3cc(O)cc(O)c3c2=O)[C@H](O)[C@H](O)[C@H]1O [Compound 6, quercitrin]
α-glucosidase [4]
  IC50 α-glucosidase inhibition: 0.215 ± 0.004 mg/mL (≈ 480 µM)

## O=c1c(O)c(-c2cc(O)c(O)c(O)c2)oc2cc(O)cc(O)c12 [myricetin]
Yeast α-glucosidase
  IC50 yeast α-glucosidase: 5 µg/mL (≈ 15.7 µM)
[5]
  effect on fasting blood glucose level: cut down the fasting blood glucose level
[6]
  effect on fasting blood glucose level: cut down the fasting blood glucose level
